S1P3 ag – human S1P3 receptor agonists, primary screen, cell-based, primary and confirmation, NFAT-BLA reporter. S1P3 NFAT-BLA reporter cells, agonism, FRET ratio; relative to 1 µM S1P, basal subtracted. activation, % at 4.5 µM. 60,000 compounds, 0.1% hits. AID 373, 2006;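 active = activation above the screen-wide mean plus 3 SD, cut at about 4.5% in these data, passing the limit was not always enough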
Target sequence (Q99500 whole entry, looked up): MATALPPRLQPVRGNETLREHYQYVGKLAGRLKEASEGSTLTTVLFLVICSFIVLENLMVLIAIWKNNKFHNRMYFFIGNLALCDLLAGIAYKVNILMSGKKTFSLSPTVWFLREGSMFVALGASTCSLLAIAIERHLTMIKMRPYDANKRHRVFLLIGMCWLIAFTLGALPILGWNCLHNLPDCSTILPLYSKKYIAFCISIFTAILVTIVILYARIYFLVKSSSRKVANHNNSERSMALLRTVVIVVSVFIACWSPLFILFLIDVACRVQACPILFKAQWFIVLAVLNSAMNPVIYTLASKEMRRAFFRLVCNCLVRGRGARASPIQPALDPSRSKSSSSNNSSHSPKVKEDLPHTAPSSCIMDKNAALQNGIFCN
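Material: Human S1P3 NFAT-BLA reporter CHO cells | Incubation: Overnight plating, 4 h compound 37 °C, 2 h substrate RT | Signal: FRET β-lactamase substrate fluorescence, excitation 405 nm, 460/535 nm emission ratio, background-subtracted | Compound: 4.5 µM final, single dose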
5HT1E ag – 5-HT1E receptor agonists, primary screen, cell-based, HTS; 5-hydroxytryptamine receptor 1E (Homo sapiens), P28566; CHO 5-HT1E Ga15 NFAT-bla reporter, FRET; 0% DMSO wells, 100% control agonist wells; activation, % at 6 µM; 65,000 compounds, 0.69% hits;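 active = activation above a set limit, the screen-wide mean activation plus 3 SD, cut at about 8.5% in these data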;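 note: 100% = positive control agonist at 1 µM giving full maximal response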
Target sequence (P28566 whole entry, looked up): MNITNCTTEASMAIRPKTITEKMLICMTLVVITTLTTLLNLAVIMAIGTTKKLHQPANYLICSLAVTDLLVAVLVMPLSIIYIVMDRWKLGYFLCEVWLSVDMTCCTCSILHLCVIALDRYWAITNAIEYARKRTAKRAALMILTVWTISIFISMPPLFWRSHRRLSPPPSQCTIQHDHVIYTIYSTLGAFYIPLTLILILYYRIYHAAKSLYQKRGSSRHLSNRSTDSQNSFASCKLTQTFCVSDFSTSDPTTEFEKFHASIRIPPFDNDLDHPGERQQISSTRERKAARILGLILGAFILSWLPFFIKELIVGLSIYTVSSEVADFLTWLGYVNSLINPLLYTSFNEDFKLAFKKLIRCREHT
S1P1 ag-PAM – S1P1 agonists and agonism potentiators, primary screen, cell-based, primary and confirmation screens, CRE-bla reporter. 56,000 compounds, 0.57% hits. AID 449, 2006. Sphingosine 1-phosphate receptor 1 (Homo sapiens), P21453. activation, % at 9.5 µM. S1P1 CRE-bla cells, forskolin, beta-lactamase FRET, potentiator mode; S1P1 agonist co-added at EC20, 2 nM; 100% = saturating reference agonist, 0% = basal;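 active = activation above a cutoff set at the mean activation of all tested compounds plus 3 SD, cut at about 54% in these data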;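 note: forskolin at 4 µM as EC80 and the EC20 agonist is SEW2871; 100% = SEW2871 at its EC100 plus forskolin at EC80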
5HT1E antag – 5-HT1E receptor antagonists, primary screen, cell-based, HTS | AID 571, 2007 | 65,000 compounds, 0.99% hits | inhibition, % at 6 µM | CHO 5-HT1E Ga15 NFAT-bla reporter, FRET, antagonist | 5-hydroxytryptamine receptor 1E (Homo sapiens), P28566;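 active = inhibition above a set limit, the mean inhibition across every tested compound plus 3 SD, cut at about 29% in these data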;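 note: signal is the 460 over 535 nm emission ratio of beta-lactamase substrate; 0% = agonist plus DMSO wells and 100% = wells without agonist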
5HT1a ag – human 5-HT1a receptor agonists, primary screen, cell-based, CHO, Ga15 NFAT-bla reporter; CHO 5-HT1a Ga15 NFAT-bla reporter, FRET ratio; 0% basal, 100% maximal reference agonist; 5-hydroxytryptamine receptor 1A (Homo sapiens), P08908; activation, % at 10 µM; 65,000 compounds, 0.56% hits;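 active = activation above the screen-wide mean activation plus 3 SD, cut at about 19% in these data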;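 note: 0% = DMSO wells and 100% = 5-CT at EC100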
5-HT1A blocker – human 5-HT1a receptor antagonists, primary screen, cell-based, CHO, Ga15 NFAT-bla reporter. 5-hydroxytryptamine receptor 1A (Homo sapiens), P08908. CHO 5-HT1a Ga15 NFAT-bla reporter, antagonist mode. inhibition, % at 10 µM. 62,000 compounds, 0.68% hits;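 active = inhibition above the mean of all tested compounds plus 3 SD, cut at about 43% in these data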;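 note: receptor stimulated by 5-CT agonist at 100 nM near EC80; beta-lactamase reporter measured by ratiometric fluorescence of a cleavable substrate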
An asterisk follows results filed as active; · = not tested or not shown. Rows were chosen to be rich in hits. Some 3% of all compounds tested hit in one or more screens of this group.

SMILES | S1P3 ag | 5HT1E ag | S1P1 ag-PAM | 5HT1E antag | 5HT1a ag | 5-HT1A blocker
Cn1cc(C(=O)NCCN2CCN(c3cccc(Cl)c3)CC2)c2c3ccccc3n(C)c2c1=O | -0.3 | 1.1 | -8.8 | 1.6 | 2.2 | -1.9
c1cncc(-c2nc(N3CCCCCC3)c3ccccc3n2)c1 | -1.4 | 0.1 | -6.6 | 10.8 | 3.2 | 6.5
COc1ccccc1CNc1ccc(N2CCCCC2)cc1 | -1.0 | -0.8 | -1.6 | 7.2 | -2.6 | 14.3
Cc1nnc(SCC(=O)N2c3ccccc3Sc3ccccc32)n1N | 2.5 | 0.0 | -4.7 | -7.0 | -2.8 | 4.0
COc1ccc(N2CCN(CCNC(=O)CCCn3c(=O)[nH]c4cc(Cl)ccc4c3=O)CC2)cc1 | · | 0.0 | · | 1.1 | 0.0 | -9.9
Cc1ccc2nc(NC(=O)C3CCCN(S(=O)(=O)c4cccc5nsnc45)C3)sc2c1 (stereo not given) | -0.7 | -0.2 | 12.3 | -9.8 | -2.5 | -23.1
COc1cc(C(=O)N2CCN(c3cc(Cl)ccc3Cl)CC2)cc(OC)c1OC | -0.8 | -0.1 | -0.2 | 63.5* | 0.2 | 21.5
COc1ccccc1N1CCN(CC(O)COc2ccc3c(C)cc(=O)oc3c2)CC1 (stereo not given) | · | -0.3 | · | -1.6 | 4.2 | 88.1*
Cc1ccccc1S(=O)(=O)Cc1ccc(C(=O)N2CCN(c3cccc(C)c3C)CC2)o1 | -1.6 | 32.4* | 29.0 | 21.8 | 1.9 | 15.5
Cc1cccc(-n2c(SCC(=O)Nc3nonc3C)nnc2-c2ccoc2C)c1 | -1.1 | 0.0 | 11.2 | -1.5 | 34.5* | 13.6
CCN(CC)CCCCOc1ccccc1OC | -0.7 | 10.3* | -17.2 | -5.6 | 0.3 | -12.9
CCN(CC)c1ccc2cc(-c3nc4ccccc4[nH]3)c(=O)oc2c1 | -2.6 | -0.4 | 26.5 | 49.2* | -6.4 | 26.8
O=S(=O)(c1ccccc1)N1CCN(Cc2cccc(Cl)c2)CC1 | -0.1 | -0.2 | -13.9 | -3.9 | -2.2 | -15.1
COc1ccc(-c2noc(CSc3nnc(CCc4ccccc4)n3-c3ccccc3)n2)cc1OC | -0.7 | -0.4 | 2.8 | 6.9 | 3.9 | 43.0*
CCSc1nnc(NC(=O)CSc2nnc(-c3c[nH]c4ccccc34)n2C)s1 | -1.1 | 1.1 | 4.9 | -5.1 | -3.8 | -13.8
COc1cccc(N2CCN(C3CC(=O)N(c4ccc(Cl)c(Cl)c4)C3=O)CC2)c1 (stereo not given) | 0.8 | 0.3 | -12.0 | -1.2 | 1.9 | -6.7
CN=c1sc2ccccc2n1CC(O)COCc1ccco1 (stereo not given) | -0.3 | 35.6* | 2.1 | -16.3 | -0.2 | ·
COc1ccc(N2CCN(c3oc(COc4ccccc4Cl)nc3C#N)CC2)cc1 | · | -0.5 | · | 1.6 | -3.7 | 49.5*
COCCNC(=O)c1c(N)sc2c1CCCC2 | 0.3 | -1.1 | -0.5 | -4.8 | -2.0 | 1.7
COc1ccc(N2C(=O)CC(NCc3ccncc3)C2=O)cc1 (stereo not given) | 0.0 | 0.2 | · | 77.4* | -1.1 | 0.7
N=c1sc2ccccc2n1-c1ccccc1 | · | 24.6* | · | 24.7 | 2.5 | -6.9
c1cc(-c2nc3cc(Cc4ccc5oc(-c6ccncc6)nc5c4)ccc3o2)ccn1 | 0.0 | 18.2* | -25.5 | -2.3 | -0.5 | 0.9
N#CC1=C(N)N(c2ccccc2Sc2ccccc2)C(=O)C1 | 0.7 | 0.0 | -38.1 | -11.8 | -3.9 | -9.6
CCc1nnc(SCc2ccc(OC)c(Br)c2)n1N | -0.1 | -0.8 | -19.6 | 9.7 | -1.7 | 8.0
CCC(=O)Nc1cc(C)c(NC(=O)c2ccccc2OC)cn1 | 0.2 | 13.6* | 0.5 | -1.6 | -2.5 | -15.8
SMILES | S1P3 ag | 5HT1E ag | S1P1 ag-PAM | 5HT1E antag | 5HT1a ag | 5-HT1A blocker
OCCN1CCN(CCCN2c3ccccc3Sc3ccc(Cl)cc32)CC1 | -2.6 | -0.3 | -11.6 | -0.1 | -4.4 | ·
CC1CCCCN1C(=O)CSc1nnc(-c2c[nH]c3ccccc23)o1 (stereo not given) | -0.4 | 23.4* | 47.9 | -3.2 | 3.6 | -13.8
COc1ccc(NS(=O)(=O)c2coc(C(N)=O)c2)cc1Cl | -0.9 | 1.5 | -2.0 | -7.4 | -3.4 | -3.0
Cc1ccc(-c2nnn(CC(=O)N(c3ccc(F)cc3)C(C(=O)NC3CCCC3)c3ccco3)n2)o1 (stereo not given) | 0.1 | -0.4 | -6.8 | 16.4 | 0.0 | 16.5
COc1cccc(Cn2c(N)c(C#N)c3nc4ccccc4nc32)c1OC | 2.2 | 3.5 | -54.0 | 32.8* | 7.7 | -11.2
Cc1cccc(-n2ncc3c(NCc4ccco4)ncnc32)c1 | -2.8 | -0.1 | -5.8 | 33.4* | 0.9 | ·
COc1ccc(-c2nn(C)c(=O)c3ccccc23)cc1NC(=O)Cn1nc(C)c2ccccc2c1=O | 0.3 | 1.1 | 10.9 | 37.6* | -0.2 | 16.2
CC(=O)N1c2ccccc2C(=O)C1N1CCCCC1 (stereo not given) | · | -1.2 | · | 3.3 | 0.1 | 16.4
Cn1c(=O)c(=O)n(C)c2cc(S(=O)(=O)N3CCCCC3)ccc21 | -0.8 | -0.2 | -8.9 | -8.6 | -4.3 | 1.6
CCOc1cc(N2CCOCC2)c(OCC)cc1NC(=O)c1cc(-c2ccco2)nc2ccccc12 | · | 0.2 | · | 50.2* | 2.2 | 27.1
c1cncc(-c2nc3cc(Cc4ccc5oc(-c6cccnc6)nc5c4)ccc3o2)c1 | -0.8 | 0.1 | 3.0 | 0.9 | 0.4 | 5.4
O=P1(Nn2cnnc2)C=C(c2ccccc2)OC(c2ccccc2)=C1 | 0.6 | -0.8 | -2.3 | 1.9 | -2.9 | 2.1
CCOC(=O)C(CC)n1nc(C)n2c(cc3sccc32)c1=O (stereo not given) | -1.4 | 0.5 | -14.5 | 4.2 | 1.1 | 9.5
CCOC(=O)Nc1ccc2c(c1)ncn2C1CCCCC1 | 0.1 | 39.1* | 7.3 | 19.3 | 1.5 | 17.3
CCC1(C)Cc2c(sc3[nH]c(=O)[nH]c(=O)c23)CS1 (stereo not given) | -4.9 | 0.0 | -2.4 | 6.0 | 1.7 | ·
Cc1ccccc1CS(=O)(=O)c1nnc([C@H](CC(C)C)NC(=O)OC(C)(C)C)o1 | -0.1 | 1.8 | 59.0 | 36.1* | 3.3 | 39.3
O=c1c2ccccc2nc(SCc2cn3ccsc3n2)n1-c1ccccc1F | -1.2 | 0.0 | 18.1 | 43.0* | 9.5 | 11.7

Screens as filed in PubChem.
